The target in data set [1] is T1, D(2) dopamine receptor (Rattus norvegicus, UniProt P61169). In words: In vitro displacement of [3H]spiperone from Dopamine receptor D2 binding site in rat striatum. A general note: In a radioligand displacement assay an active substance lowers the binding of a labelled ligand.
Data set [2] addresses T2, 5-hydroxytryptamine receptor 1A (Rattus norvegicus, UniProt P19327).
T2 sequence (P19327 whole entry): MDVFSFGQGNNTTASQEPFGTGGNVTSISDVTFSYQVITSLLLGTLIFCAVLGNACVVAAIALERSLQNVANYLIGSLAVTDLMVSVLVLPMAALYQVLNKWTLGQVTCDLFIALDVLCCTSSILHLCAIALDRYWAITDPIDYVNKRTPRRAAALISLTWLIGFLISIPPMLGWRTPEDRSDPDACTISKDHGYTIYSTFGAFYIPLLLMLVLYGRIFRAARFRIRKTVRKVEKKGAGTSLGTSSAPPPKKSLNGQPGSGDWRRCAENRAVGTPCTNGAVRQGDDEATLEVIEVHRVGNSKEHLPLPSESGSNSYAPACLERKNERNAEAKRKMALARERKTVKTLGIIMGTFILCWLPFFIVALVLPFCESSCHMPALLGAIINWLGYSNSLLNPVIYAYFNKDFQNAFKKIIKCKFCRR
Kind of data set: Binding affinity was evaluated by determining in vitro displacement of [3H]8-OH-DPAT from the central 5-hydroxytryptamine 1A receptor recognition site in rat frontal cortex homogenate. Format: tissue-based.

Data set [3] addresses T2, 5-hydroxytryptamine receptor 1A. Kind of data set: pKi value against rat 5-hydroxytryptamine 1A receptor.
Data set [4] in a line: Partition coefficient (logP). Conditions: octanol/water. Format: physicochemical. Put shortly:
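Retention factor k converted via calibration with 10 reference compounds (log Pow 2.1–5.7). Values below 2.1 extrapolated; interpolated values carry 95% confidence interval ±0.4.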

Data set [5] has as its target T1, D(2) dopamine receptor. Kind of data set: pKi value against rat Dopamine receptor D2.
The target of data set [6] is T3, 5-hydroxytryptamine receptor 1A (Homo sapiens, UniProt P08908).
T3 sequence (P08908 whole entry): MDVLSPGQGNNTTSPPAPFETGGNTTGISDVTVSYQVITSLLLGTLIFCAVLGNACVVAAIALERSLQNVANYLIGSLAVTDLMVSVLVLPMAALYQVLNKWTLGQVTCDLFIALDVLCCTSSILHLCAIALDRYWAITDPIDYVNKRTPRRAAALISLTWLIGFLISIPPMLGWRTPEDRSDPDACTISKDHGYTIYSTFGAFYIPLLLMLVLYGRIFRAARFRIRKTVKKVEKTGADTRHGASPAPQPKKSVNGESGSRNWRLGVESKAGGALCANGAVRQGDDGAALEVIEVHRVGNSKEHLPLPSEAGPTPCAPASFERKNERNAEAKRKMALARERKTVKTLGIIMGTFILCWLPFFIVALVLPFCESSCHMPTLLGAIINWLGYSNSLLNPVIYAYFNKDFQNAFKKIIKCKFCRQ
Kind of data set: In vitro potency at human 5-hydroxytryptamine 1A receptor in inhibiting forskolin-stimulated accumulation of intracellular cAMP. Format: functional, cell-based. In a few lines:
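CHO cells stably expressing human 5-HT1A receptor, grown in α-DMEM + 10% fetal calf serum, seeded 3 days before assay. Labelled with [3H]adenine (2 μCi/mL) for 2 h, rinsed with PBS/10 mM IBMX, then stimulated 10 min with forskolin (10^-7 M) plus compound at various concentrations, in quadruplicate. TCA extraction; [3H]cAMP separated on Dowex/alumina columns, scintillation counting. EC50 from three independent experiments.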

SMILES strings stand for the structures. Bounds are passed on as bounds.

T1 sequence (P61169 whole entry): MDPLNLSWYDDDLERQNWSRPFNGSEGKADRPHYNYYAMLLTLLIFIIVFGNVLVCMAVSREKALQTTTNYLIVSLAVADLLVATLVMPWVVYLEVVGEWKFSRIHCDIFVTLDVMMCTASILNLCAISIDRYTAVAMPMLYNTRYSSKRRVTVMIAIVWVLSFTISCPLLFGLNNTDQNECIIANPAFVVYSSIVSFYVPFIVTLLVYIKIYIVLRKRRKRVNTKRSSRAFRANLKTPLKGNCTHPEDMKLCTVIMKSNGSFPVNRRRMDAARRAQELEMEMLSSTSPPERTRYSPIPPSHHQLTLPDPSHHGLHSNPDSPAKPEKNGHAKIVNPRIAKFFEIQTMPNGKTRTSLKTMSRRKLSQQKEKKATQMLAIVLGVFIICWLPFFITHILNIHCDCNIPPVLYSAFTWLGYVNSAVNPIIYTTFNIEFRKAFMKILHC

`c1ccc(N2CCNCC2)cc1` [PHENYLPIPERAZINE] gave a Ki in data set [1] of 6800 nM.

Consider `COc1ccccc1N1CCN(CCNC(=O)c2cccs2)CC1`, for which the inhibitory constant (Ki) was 1.6 nM in data set [2], 1.58 nM in data set [3], 15.8 nM in data set [5] and 17 nM in data set [1]. This compound also returned a logP in data set [4] of 2.

In turn, `O=C(NCCN1CCN(c2ccccc2)CC1)c1ccc(F)cc1` showed an inhibition constant Ki in data set [2] of 4.9 nM.

Turning to `COc1ccccc1N1CCN(CCCC(O)c2ccc(F)cc2)CC1` (stereo not drawn) [ANISOPIROL], the Ki was 2.5 nM in data set [2], 2.51 nM in data set [3], 3.16 nM in data set [5] and 3.4 nM in data set [1]. In data set [4], this compound had a logP of 3.4.

In the case of `COc1ccccc1N1CCN(CCNC(=O)c2cccnc2)CC1`, the Ki is 140 nM in data set [2], 158 nM in data set [3], 501 nM in data set [5] and 570 nM in data set [1]. In data set [4], this compound gave a lipophilicity (logP) of 1.2.

Turning to `COc1ccccc1N1CCN(CCCC(=O)c2ccc(F)cc2)CC1` [FLUANISONE], the inhibition constant (Ki) in data set [2] is 1 nM; in data set [3], 1 nM; in data set [5], 2.51 nM; in data set [1] it was 3.1 nM. Further, the logP in data set [4] stood at 3.6.

On to `COc1ccccc1N1CCN(CCNC(=O)c2ccccc2)CC1`, for which the Ki in data set [2] was 1.3 nM; in data set [3], 1.26 nM; in data set [5] it was 12.6 nM; in data set [1] it was 13 nM. This compound showed a logP in data set [4] of 2.2.

Take `COc1ccccc1N1CCN(CCCCc2ccc(F)cc2)CC1`: the Ki in data set [2] is 1.1 nM; in data set [3], 1 nM; in data set [5], 3.16 nM; in data set [1], 3.3 nM. This compound also yielded a logP in data set [4] of 4.8.

In turn, `O=C(NCCN1CCN(c2cccc3ccoc23)CC1)c1ccc(F)cc1` came in with a Ki in data set [1] of 5.3 nM.

For `O=C(NCCN1CCN(c2cccc3c2OCC(CO)O3)CC1)c1ccc(F)cc1` (single isomer, unassigned) [FLESINOXAN], the inhibition constant Ki in data set [2] turned out to be 1.7 nM; in data set [1], 140 nM.

Regarding `COc1ccccc1N1CCN(CCNC(C)=O)CC1`, the Ki in data set [2] is 800 nM; in data set [3] it was 794 nM; in data set [5] it was 1000 nM; in data set [1], 1100 nM. Besides, the logP in data set [4] stood at 0.5.

With `COc1ccccc1N1CCN(CCNC(=O)c2ccco2)CC1`, the Ki in data set [2] was 18 nM; in data set [3], 20 nM; in data set [5], 79.4 nM; in data set [1], 73 nM. The compound also gave a log partition coefficient (logP) in data set [4] of 1.6.

`COc1ccccc1N1CCN(CCNC(=S)C2CCCCC2)CC1`: the Ki was 0.32 nM in data set [2], 0.316 nM in data set [3], 6.31 nM in data set [5] and 6.4 nM in data set [1]. This compound yielded a logP in data set [4] of 3.7.

On to `COc1ccccc1N1CCN(CCNC(=N)C2CCCCC2)CC1`, for which the Ki in data set [2] is 4.5 nM; in data set [3], 5.01 nM; in data set [5], 126 nM; in data set [1] it was 130 nM. The lipophilicity (logP) in data set [4] worked out at 3.4.

The compound `OC[C@@H]1COc2c(cccc2N2CCNCC2)O1` had an inhibition constant (Ki) in data set [1] of more than 10000 nM.

Take `COc1ccccc1N1CCN(CCNC(=O)C2CCCCC2)CC1`: the Ki in data set [2] is 0.8 nM; in data set [3], 0.794 nM; in data set [5], 12.6 nM; in data set [1] it was 23 nM. The same compound registered a logP in data set [4] of 2.8.

In the case of `COc1ccccc1N1CCN(CCCOc2ccc(F)cc2)CC1`, the Ki in data set [2] was 3.4 nM; in data set [3] it was 3.16 nM; in data set [5], 3.16 nM; in data set [1], 3.3 nM. Besides, the lipophilicity (logP) in data set [4] was found to be 4.1.

In data set [1], `c1cc(N2CCNCC2)c2occc2c1` returned an inhibitory constant (Ki) of 780 nM.

In the case of `COc1ccccc1N1CCN(CCNC(=O)c2ccc(F)cc2)CC1`, the inhibition constant Ki in data set [2] and in data set [3] was 1 nM each time. Moreover, in data set [4], the log partition coefficient (logP) is 2.5.

Take `COc1ccccc1N1CCN(CC/C=C/c2ccc(F)cc2)CC1`: the inhibition constant Ki in data set [2] is 1.8 nM; in data set [3], 2 nM; in data set [5], 3.98 nM; in data set [1] it was 4.1 nM. In data set [4], this compound registered a logP of 4.7.

Take `COc1ccccc1N1CCN(CCOCc2ccc(F)cc2)CC1`: the Ki is 22 nM in data set [2], 20 nM in data set [3], 10 nM in data set [5] and 10 nM in data set [1]. The compound also had a logP in data set [4] of 3.6.

The compound `CC1CN(c2cccc3c2OCCO3)CC(C)N1CCNC(=O)c1ccc(F)cc1` (stereo not drawn) returned an EC50 in data set [6] of 0.78 nM.

Compound `O=C(NCCN1CCN(c2cccc3c2OCCO3)CC1)c1ccc(F)cc1` yielded an EC50 in data set [6] of 0.9 nM. The compound further came in with a Ki in data set [1] of 14 nM.

Regarding `COc1ccccc1N1CCN(CCNC(=O)c2ccncn2)CC1`, the Ki is 15 nM in data set [2], 15.8 nM in data set [3], 251 nM in data set [5] and 250 nM in data set [1]. In data set [4], this compound registered a logP of 1.5.

As for `COc1ccccc1N1CCN(CCNC(=O)c2ccc[nH]2)CC1`, the Ki in data set [2] was 16 nM; in data set [3], 15.8 nM; in data set [5], 63.1 nM; in data set [1] it was 64 nM. The compound further gave a logP in data set [4] of 1.6.

For orientation: Ki means the dissociation constant of the complex between target and ligand, obtained from inhibition or displacement. Low readings indicate a stronger hold on the target, high ones a looser hold on the target. Broadly, the logP is the decadic logarithm of the partition coefficient of the neutral form, usually between octanol and water. For orientation: EC50 means the concentration needed to bring the measured effect to its halfway point.

For the origin of these results see ChEMBL document CHEMBL1130285, “5-HT1A-versus D2-receptor selectivity of flesinoxan and analogous N4-substituted N1-arylpiperazines” (J Med Chem, 1997).
